Test results as given in article PMC9290342 (Clinical Pharmacology in Drug Development, 2021).
Where two headings read alike, the source gives them in different places.

Key:
[1] = format: in vivo, human; settings: for tmax, total methylprednisolone: median (minimum‐maximum)
Summary of the method: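 Oral methylprednisolone tablets were given to healthy in-clinic volunteers, with serial whole-blood sampling over 24 h after dosing on study days 1 and 4. Plasma total methylprednisolone was quantified by validated LC–MS/MS. The PK population comprised subjects with at least 4 consecutive quantifiable concentrations. Parameters were summarized descriptively.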

[2] = Plasma pharmacokinetics of free methylprednisolone after oral methylprednisolone; format: in vivo, human; settings: oral 32 mg daily; for tmax, free methylprednisolone: median (minimum‐maximum)
[3] = system: steroidogenic concentration (CSG = 5 × ConcMPD + ConcCortisol); experiment: Steroidogenic exposure; format: in vivo, human; settings: oral methylprednisolone 32 mg daily
Summary of the method: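 After oral methylprednisolone on days 1 and 4, plasma total and free methylprednisolone were measured over 24 h by LC–MS/MS, alongside serum total and plasma free cortisol. Steroidogenic concentration was CSG = 5 × methylprednisolone concentration + cortisol concentration. AUEC24SG was derived noncompartmentally from actual sampling times, in subjects belonging to both the PK and PD populations.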

[4] = Safety: adverse events, examinations, laboratory tests; format: in vivo, human; settings: n = 16 subjects per study drug group
Summary of the method: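 The safety population comprised every subject given ≥1 dose. Assessments throughout the study covered AEs, TEAEs (events after the first dose through study completion), serious TEAEs, physical examinations, vital signs, 12‑lead ECGs and clinical laboratory tests. Results were summarized descriptively.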

[5] = every 1 mg of methylprednisolone is equivalent to 5 mg of cortisol; cited from earlier work
[6] = oral 32 mg daily, plasma, day 1, mean (SD), n = 16
[7] = oral 32 mg daily, plasma, day 4, mean (SD), n = 14
[8] = plasma, day 1, mean (SD), n = 16

RAUC0‐24 (accumulation ratio), total methylprednisolone ([1]; oral 32 mg daily, AUC0-24 on day 4 divided by AUC0-24 on day 1, mean): 0.9 | time of mean peak plasma total methylprednisolone concentration (mean profile) ([1]; oral 32 mg daily, after oral dosing): around 2 hours | AUC0‐inf, total methylprednisolone [1, 6]: n = 16 1030 (380) ng • h/mL | AUC0‐last, total methylprednisolone [1, 6]: n = 16 1020 (381) ng • h/mL | t½, total methylprednisolone [1, 6]: n = 16 2.2 (0.6) h | t½, total methylprednisolone ([1]; oral 32 mg daily, plasma, day 1, mean (SD), n = 16, listed as methylprednisolone): 2.2 h | tmax, total methylprednisolone ([1]; oral 32 mg daily, plasma, day 1, n = 16): n = 16 2.0 (2.0‐4.0) h | AUC0‐last, total methylprednisolone [1, 7]: n = 14 919 (297) ng • h/mL | t½, total methylprednisolone [1, 7]: n = 14 2.4 (0.7) h | t½, total methylprednisolone ([1]; oral 32 mg daily, plasma, day 4, mean (SD), n = 14, listed as methylprednisolone): 2.4 h | tmax, total methylprednisolone ([1]; oral 32 mg daily, plasma, day 4, n = 14): n = 14 2.0 (1.0‐4.0) h | Cmax, total methylprednisolone ([1]; oral methylprednisolone 32 mg daily, plasma, LC-MS/MS, day 4, mean (SD), n = 14): n = 14 188.0 (40.0) ng/mL | time of mean peak plasma free methylprednisolone concentration (mean profile) ([2]; after oral dosing): 2 h | Cmax, free methylprednisolone ([2]; plasma, LC-MS/MS, day 4, mean (SD), n = 15): n = 15 21.9 (5.4) ng/mL | AUC0‐inf, free methylprednisolone [2, 8]: n = 16 106 (36) ng • h/mL | AUC0‐last, free methylprednisolone [2, 8]: n = 16 104.0 (35.2) ng • h/mL | t½, free methylprednisolone [2, 8]: n = 16 1.9 (0.5) h | t½, free methylprednisolone ([2]; plasma, day 1, mean (SD), n = 16, listed as methylprednisolone): 1.9 h | tmax, free methylprednisolone ([2]; plasma, day 1, n = 16): n = 16 2.0 (1.0‐4.0) h | t½, free methylprednisolone ([2]; plasma, day 4, mean (SD), n = 13): n = 13 2.0 (0.5) h | t½, free methylprednisolone ([2]; plasma, day 4, mean (SD), n = 13, listed as methylprednisolone): 2.0 h | AUC0‐last, free methylprednisolone ([2]; plasma, day 4, mean (SD), n = 15): n = 15 89.5 (27.3) ng • h/mL | tmax, free methylprednisolone ([2]; plasma, day 4, n = 15): n = 15 2.0 (1.0‐4.0) h
SMILES: C[C@H]1C[C@@H]2[C@H]([C@@H](O)C[C@@]3(C)[C@H]2CC[C@]3(O)C(=O)CO)[C@@]2(C)C=CC(=O)C=C12 [Methylprednisolone, methylprednisolone]
plasma total AUEC24SG ([3]; day 1, mean (SD 1770.0)): 6480.0 ng·h/mL | plasma free AUEC24SG ([3]; day 4, mean (SD 136.0)): 492.0 ng·h/mL | plasma total AUEC24SG ([3]; day 4, mean (SD 1330.0)): 5440.0 ng·h/mL | Any TESAE [4]: 0 n (%) | Subjects with any TEAE [4]: 10 (62.5) n (%) | TEAE: Contusion [4]: 1 (6.3) n (%) | TEAE: Dysuria [4]: 0 n (%) | TEAE: Headache [4]: 2 (12.5) n (%) | TEAE: Heart palpitations [4]: 2 (12.5) n (%) | TEAE: Injection site reaction [4]: 0 n (%) | TEAE: Insomnia [4]: 0 n (%) | TEAE: Somnolence [4]: 0 n (%) | TESAE: Pulmonary embolism [4]: 0 n (%) | AEs ([4]; number of adverse events): 17 n | potency relative to cortisol (times more potent) [5]: 5 times
